# Data: PMC7790458 (Journal of the American Chemical Society, 2020)
# How the values were obtained:
# E. coli ΔbamBΔtolC = assay: MIC, CLSI broth microdilution; assay type: cell-based; details: MH-II broth with dipyridyl
# S. aureus Newman = assay: MIC, CLSI broth microdilution; assay type: cell-based; details: MH-II broth with dipyridyl
# E. coli ΔsurA = assay: MIC, CLSI broth microdilution; assay type: cell-based; details: MH-II broth with dipyridyl
# [1] = Cleavage of acc peptide by human serum; assay type: in vitro ADME; details: fluorescence (Figure S8)
# Method in brief: (§1)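 Substrate is an N-acetylated peptide with 7-amino-4-carbamoylmethylcoumarin (acc) coupled directly to the P1 residue as an antibiotic surrogate, made by solid-phase synthesis. The substrate is incubated in human or mouse serum, and cleavage is followed as release of free fluorescent amino coumarin.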
# [2] = system: periplasmic extract of E. coli K12 MG1655; assay: acc release from fluorogenic peptides in periplasmic extract; assay type: biochemical; details: HPLC analysis (Figure S9)
# [3] = Cleavage of acc peptide by mouse serum; assay type: in vitro ADME; details: compared with human serum
# Method in brief: as §1
Compound,MIC (E. coli ΔbamBΔtolC),MIC (S. aureus Newman) [µM],MIC (E. coli ΔsurA) [µM],half-life of acc release [1] [h],substrate consumption at the end of the reaction [2],cleavage by mouse serum [3]
eperezolid-NH2 [compound 5],> 171 µM,43,43,,,
Ac-WSPKYM-acc [compound 1],,,,3 to 4,fully consumed,cleaved more rapidly
CC(=O)NC[C@H]1CN(c2ccc(N3CCN(C(=O)CO)CC3)c(F)c2)C(=O)O1 [eperezolid],susceptible,,,,,
